Assay results as given in ChEMBL document CHEMBL3621143, “Discovery of BMS-641988, a Novel Androgen Receptor Antagonist for the Treatment of Prostate Cancer” (ACS Med Chem Lett, 2015).
Active and inactive are the calls of the source. The rule behind the calls is not given here.

Tests used:
[1] = molecular target: T1, Androgen receptor (Homo sapiens, UniProt P10275); assay: Displacement of [3H]-DHT from androgen receptor in human MDA-MB-453 cells after 90 mins by TopCount analysis; format: cell-based
T1 sequence (P10275 whole entry): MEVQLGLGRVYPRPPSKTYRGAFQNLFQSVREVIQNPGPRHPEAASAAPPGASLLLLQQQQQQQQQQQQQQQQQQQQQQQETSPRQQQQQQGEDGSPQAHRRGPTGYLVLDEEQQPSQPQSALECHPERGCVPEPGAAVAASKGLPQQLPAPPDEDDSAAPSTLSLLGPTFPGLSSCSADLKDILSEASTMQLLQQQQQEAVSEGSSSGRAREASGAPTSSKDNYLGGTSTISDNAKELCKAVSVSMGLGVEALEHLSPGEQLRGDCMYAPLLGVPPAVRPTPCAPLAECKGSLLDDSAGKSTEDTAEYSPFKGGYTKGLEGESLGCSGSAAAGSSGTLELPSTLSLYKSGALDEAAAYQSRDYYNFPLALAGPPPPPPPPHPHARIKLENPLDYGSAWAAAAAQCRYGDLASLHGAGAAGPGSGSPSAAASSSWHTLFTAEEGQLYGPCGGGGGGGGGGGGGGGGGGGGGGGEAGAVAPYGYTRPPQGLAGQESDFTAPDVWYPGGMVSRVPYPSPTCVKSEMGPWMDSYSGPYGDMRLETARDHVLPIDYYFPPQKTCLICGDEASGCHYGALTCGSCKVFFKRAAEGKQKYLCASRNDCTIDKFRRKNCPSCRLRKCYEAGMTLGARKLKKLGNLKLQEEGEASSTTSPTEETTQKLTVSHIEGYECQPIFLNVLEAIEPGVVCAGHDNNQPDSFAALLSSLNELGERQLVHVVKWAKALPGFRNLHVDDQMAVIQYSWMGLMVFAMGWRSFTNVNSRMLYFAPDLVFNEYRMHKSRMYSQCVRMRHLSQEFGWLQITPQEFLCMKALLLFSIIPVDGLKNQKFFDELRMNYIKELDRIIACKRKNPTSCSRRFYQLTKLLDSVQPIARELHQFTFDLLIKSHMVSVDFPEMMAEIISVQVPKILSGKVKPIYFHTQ

[2] = molecular target: T1, Androgen receptor; assay: Antagonist activity at androgen receptor in human MDA-MB-453 cells assessed as inhibition of DHT-induced PSA expression by alkaline phosphatase reporter gene assay; format: cell-based
[3] = system: Rattus norvegicus; assay: In vivo antagonist activity at androgen receptor in immature Sprague-Dawley rat prostate weight model assessed as testosterone propionate-induced weight of seminal vesicles over full body weight at 1 mg/kg, po qd administered for 4 days; format: functional; design: scale not given: the % may be the effect or the level left
Procedure, shortened: (§1)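 Immature rat prostate weight PK/PD model. Oral dosing once daily at 1 or 10 mg/kg for 4 days. Seminal vesicle weight expressed as % of full body weight, n=3, scaled so testosterone-treated control = 100% and sham = 10%.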

[4] = system: Rattus norvegicus; assay: In vivo antagonist activity at androgen receptor in immature Sprague-Dawley rat prostate weight model assessed as testosterone propionate-induced weight of seminal vesicles over full body weight at 10 mg/kg, po qd administered for 4 days; format: functional; design: scale not given: the % may be the effect or the level left; procedure, shortened: as §1
[5] = Plasma concentration in immature Sprague-Dawley rat prostate weight model at 1 mg/kg, po qd administered for 4 days measured 2 hrs post last dose on day 4; format: ADME, organism-based
Procedure, shortened: (§2)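 Immature rat prostate weight model, oral dosing once daily at 1 or 10 mg/kg for 4 days. Plasma drug concentration (µM) measured 2 hours post-dose on day 4, n=3.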

[6] = Plasma concentration in immature Sprague-Dawley rat prostate weight model at 10 mg/kg, po qd administered for 4 days measured 2 hrs post last dose on day 4; format: ADME, organism-based; procedure, shortened: as §2
[7] = Protein binding in mouse serum; format: ADME, cell-free; details: read-out: PB
[8] = system: CWR22; assay: Antitumor activity against human CWR22 cells in Balb/c athymic (nu/nu) mouse CWR22-BMSLD1 prostate cancer xenograft model assessed as tumor growth inhibition at 150 mg/kg, po qd measured for 10 days during compound dosing; format: functional, organism-based
Procedure, shortened: (§3)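 CWR22-BMSLD1 human prostate cancer xenograft. Oral once-daily dosing at 90 mg/kg for 45 days, or at 150 mg/kg for 35 days, with a vehicle group. Median tumor volume (mm3) tracked against days post implant.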

[9] = system: CWR22; assay: Antitumor activity against human CWR22 cells in Balb/c athymic (nu/nu) mouse CWR22-BMSLD1 prostate cancer xenograft model assessed as tumor growth inhibition at 150 mg/kg, po qd administered for 35 days measured from day 10 to 35 during compound dosing; format: functional, organism-based; procedure, shortened: as §3

Compound | Ki [1] [nM] | IC50 [2] [nM] | Activity [3] [%] | Activity [4] [%] | concentration at 2 h [5] [nM] | concentration at 2 h [6] [nM] | fraction unbound [7] | TGI [8] | TGI [9]
CNS(=O)(=O)N[C@@H]1C[C@]2(C)O[C@]1(C)[C@@H]1C(=O)N(c3ccc(C#N)c(C(F)(F)F)c3)C(=O)[C@@H]12 | 50 | 34 | 89 | 36 | 10 | 230 | – | – | –
C[C@]12O[C@@](C)(C[C@H]1N)[C@H]1C(=O)N(c3ccc(C#N)c(C(F)(F)F)c3)C(=O)[C@H]12 | 31 | 60 | 89 | 89 | 80 | 480 | – | – | –
CCC(=O)N[C@@H]1C[C@]2(C)O[C@]1(C)[C@@H]1C(=O)N(c3ccc(C#N)c(C(F)(F)F)c3)C(=O)[C@@H]12 | 3 | 23 | 87 | 34 | 24000 | 190000 | < 0.01 | – | –
C[C@]12O[C@@](C)(C[C@H]1NS(=O)(=O)c1cccnc1)[C@H]1C(=O)N(c3ccc(C#N)c(C(F)(F)F)c3)C(=O)[C@H]12 | 2 | 7 | 44 | 23 | 50 | 520 | – | – | –
C[C@]12O[C@@](C)(C[C@H]1NS(=O)(=O)c1ccccc1F)[C@H]1C(=O)N(c3ccc(C#N)c(C(F)(F)F)c3)C(=O)[C@H]12 | 1 | 10 | 56 | 24 | 160 | 1900 | – | – | –
CC(C)OC(=O)[C@@H]1C[C@]2(C)O[C@]1(C)[C@@H]1C(=O)N(c3ccc(C#N)c(C(F)(F)F)c3)C(=O)[C@@H]12 | 23 | 22 | – | – | – | – | – | – | –
CC12C[C@H](O)[C@](C)(O1)[C@@H]1C(=O)N(c3ccc(C#N)c(I)c3)C(=O)[C@@H]12 (single isomer, unassigned) | 8 | 10 | – | – | – | – | – | – | –
CC(C)NC(=O)N[C@@H]1C[C@]2(C)O[C@]1(C)[C@@H]1C(=O)N(c3ccc(C#N)c(C(F)(F)F)c3)C(=O)[C@@H]12 | 31 | 60 | 115 | 56 | 8300 | 60000 | < 0.01 | – | –
CC(O)(CS(=O)(=O)c1ccc(F)cc1)C(=O)Nc1ccc(C#N)c(C(F)(F)F)c1 (stereo not drawn) [BICALUTAMIDE] | – | – | 69 | 41 | 2300 | 9500 | – | Active | inactive
C[C@]12O[C@@](C)(C[C@H]1C(=O)O)[C@H]1C(=O)N(c3ccc(C#N)c(C(F)(F)F)c3)C(=O)[C@H]12 | 1600 | > 5000 | – | – | – | – | – | – | –
CN(C(=O)[C@@H]1C[C@]2(C)O[C@]1(C)[C@@H]1C(=O)N(c3ccc(C#N)c(C(F)(F)F)c3)C(=O)[C@@H]12)c1ccccc1 | 50 | 34 | 88 | 43 | 1800 | 12000 | – | – | –
C[C@]12O[C@@](C)(C[C@H]1NS(=O)(=O)c1ccccc1)[C@H]1C(=O)N(c3ccc(C#N)c(C(F)(F)F)c3)C(=O)[C@H]12 | 10 | 1 | 63 | 31 | 230 | 2400 | – | – | –
C[C@]12O[C@@](C)(C[C@H]1NS(C)(=O)=O)[C@H]1C(=O)N(c3ccc(C#N)c(C(F)(F)F)c3)C(=O)[C@H]12 | 12 | 20 | 64 | 26 | 290 | 4000 | – | – | –
